Results pooled from the literature.
Compare with care: the assays were run in different laboratories.
TACR2: Substance-K receptor (TACR2, Homo sapiens, UniProt P21452)
ALOX5: Polyunsaturated fatty acid 5-lipoxygenase (ALOX5, Homo sapiens, UniProt P09917)
HDAC8: Histone deacetylase 8 (HDAC8, Homo sapiens, UniProt Q9BY41)

`COc1cc(NC(C)=O)c(Cl)cc1C(=O)Nc1nccs1` has an inhibition of 20% (TACR2; cell-free assay; 10 µM).
`O=c1occcc1O` gave an inhibition of over 70% (ALOX5; enzyme activity, inhibitor, fluorescence; 1 mM).
`COc1ccc(CCCn2ncc3c2nc(N)n2nc(-c4ccco4)nc32)cc1` has an inhibition of 6% (Adenosine receptor A3 (Mus musculus, UniProt Q61618); ligand displacement, radioligand; 10 µM, cell membranes).
With `CC(=O)O[C@@H]1c2c(ccc3ccc(=O)oc23)OC(C)(C)[C@@H]1OC(=O)C1(C)OC1C` (stereo partly drawn) the inhibition was 43.5% (HDAC8; enzyme activity, inhibitor; 10 µM).
With `O=C(c1ccc(F)cc1)N(Cc1ccccc1)C1CCCCC1` the inhibition was 6% (Mu-type opioid receptor (OPRM1, Homo sapiens, UniProt P35372); ligand displacement; 10 µM).
For `CN(C)C1CCN(CC#Cc2nn(C3CCCC3)c3nc(NCc4ccccc4)ncc23)C1` (stereo not drawn), the inhibition was 7% (G protein-coupled receptor kinase 4 (GRK4, Homo sapiens, UniProt P32298); enzyme activity, inhibitor, FRET; 0.1 µM).
The inhibition of `O=C1N=C(N2CCCCN2)S/C1=C\c1ccc(F)cc1O` is reported as under 10% (TACR2; ligand displacement, radioligand; 10 µM).
The inhibition of `Cc1occc(=S)c1O` is reported as over 70% (ALOX5; enzyme activity, inhibitor, fluorescence; 1 mM).
With `CCN1CCN(Cc2ccc(NC(=O)c3ccc(C)c(Oc4ccnc5[nH]ccc45)c3)cc2C(F)(F)F)CC1` the inhibition was -20.3% (Mitogen-activated protein kinase kinase kinase 4 (MAP3K4, Homo sapiens, UniProt Q9Y6R4); target engagement in cells, inhibitor, chemoproteomics; A-375; 50 nM).
`O=c1cc(-c2ccc(O)c(O)c2)oc2cc(O)cc(O)c12` has an inhibition of 67.2% (HDAC8; enzyme activity, inhibitor; 10 µM).
`CCc1c(O)c(=S)ccn1CC` has an inhibition of over 70% (ALOX5; enzyme activity, inhibitor, fluorescence; 1 mM).
`O=c1c(O[C@@H]2O[C@H](CO)[C@@H](O)[C@H](O)[C@H]2O)c(-c2ccc(O)cc2)oc2cc(O)cc(O)c12` has an inhibition of 14.8% (HDAC8; enzyme activity, inhibitor; 10 µM).
With `Oc1cccc(Nc2nc(-c3ccc(F)cc3F)cs2)c1` the inhibition was 31.5% (TACR2; cell-free assay; 10 µM).
The inhibition of `N#Cc1cc(Cn2c(N3CCCC3)nc3ccccc32)ccc1F` is reported as -36.9% (5-hydroxytryptamine receptor 1D (HTR1D, Homo sapiens, UniProt P28221); cell-free assay; 10 µM).
With `CC(=O)OC1c2c(ccc3ccc(=O)oc23)OC(C)(C)C1OC(=O)C(C)(O)C(C)O` (stereo not drawn) the inhibition was 41.2% (HDAC8; enzyme activity, inhibitor; 10 µM).
